Results taken from ChEMBL document CHEMBL1212911, “Identification of potent and selective amidobipyridyl inhibitors of protein kinase D” (J Med Chem, 2010).

Tests used:
[1] = target: T1, Serine/threonine-protein kinase D1 (Homo sapiens, UniProt Q15139); assay: Inhibition of PKD1 by TR-FRET assay
T1 sequence (Q15139 whole entry): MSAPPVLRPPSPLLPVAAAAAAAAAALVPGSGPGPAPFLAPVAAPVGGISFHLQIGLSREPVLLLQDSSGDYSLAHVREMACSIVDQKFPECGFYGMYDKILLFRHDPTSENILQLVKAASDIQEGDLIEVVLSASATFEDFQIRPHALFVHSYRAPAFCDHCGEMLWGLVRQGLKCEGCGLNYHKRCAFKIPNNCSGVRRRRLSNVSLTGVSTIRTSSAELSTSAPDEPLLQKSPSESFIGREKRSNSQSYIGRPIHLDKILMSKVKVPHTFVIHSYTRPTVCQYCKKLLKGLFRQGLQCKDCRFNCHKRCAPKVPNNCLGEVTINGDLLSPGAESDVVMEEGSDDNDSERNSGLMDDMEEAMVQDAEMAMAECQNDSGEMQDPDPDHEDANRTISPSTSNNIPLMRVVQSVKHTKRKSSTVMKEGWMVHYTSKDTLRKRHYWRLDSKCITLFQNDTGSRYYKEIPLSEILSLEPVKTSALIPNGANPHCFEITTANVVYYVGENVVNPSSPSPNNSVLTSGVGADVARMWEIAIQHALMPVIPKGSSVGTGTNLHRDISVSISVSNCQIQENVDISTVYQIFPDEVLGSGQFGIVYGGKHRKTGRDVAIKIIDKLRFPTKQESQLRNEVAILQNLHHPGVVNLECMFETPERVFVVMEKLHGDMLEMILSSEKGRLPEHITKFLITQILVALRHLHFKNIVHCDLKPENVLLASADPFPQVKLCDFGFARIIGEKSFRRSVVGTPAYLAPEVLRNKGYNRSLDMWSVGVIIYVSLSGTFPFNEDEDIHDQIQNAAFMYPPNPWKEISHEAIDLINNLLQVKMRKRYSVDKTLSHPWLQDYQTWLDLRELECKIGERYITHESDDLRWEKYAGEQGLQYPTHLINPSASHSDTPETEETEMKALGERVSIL
Method in brief: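 Full-length wild-type PKD1 expressed and purified from Sf9 cells, 0.2 μg/mL, in 35 mM Tris-HCl pH 7.5, 5 mM MgCl2, 0.02% Tween-20, 20 μM ATP, 1 mM DTT. Reaction started with 2 μM biotinylated syntide-2 and run 50 min at room temperature. Stopped with EDTA plus europium anti-rabbit IgG, anti-phospho-syntide-2 antibody and streptavidin-APC. LANCE TR-FRET 665/615 ratio read after 1 h. 11-point curves in triplicate gave IC50.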

[2] = target: T1, Serine/threonine-protein kinase D1; assay: Inhibition of PKD1 assessed as inhibition of HDAC5 neuclear export
Method in brief: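 Neonatal rat ventricular myocytes infected with adenovirus encoding GFP-HDAC5 and plated on gelatin-coated wells. Cells exposed to compound and stimulated with PGF2α for 2 h, then fixed. Cytoplasmic versus nuclear GFP intensity quantified by high-content imaging.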

[3] = target: T2, Serine/threonine-protein kinase D2 (Homo sapiens, UniProt Q9BZL6); assay: Inhibition of PKD2 by TR-FRET assay
T2 sequence (Q9BZL6 whole entry): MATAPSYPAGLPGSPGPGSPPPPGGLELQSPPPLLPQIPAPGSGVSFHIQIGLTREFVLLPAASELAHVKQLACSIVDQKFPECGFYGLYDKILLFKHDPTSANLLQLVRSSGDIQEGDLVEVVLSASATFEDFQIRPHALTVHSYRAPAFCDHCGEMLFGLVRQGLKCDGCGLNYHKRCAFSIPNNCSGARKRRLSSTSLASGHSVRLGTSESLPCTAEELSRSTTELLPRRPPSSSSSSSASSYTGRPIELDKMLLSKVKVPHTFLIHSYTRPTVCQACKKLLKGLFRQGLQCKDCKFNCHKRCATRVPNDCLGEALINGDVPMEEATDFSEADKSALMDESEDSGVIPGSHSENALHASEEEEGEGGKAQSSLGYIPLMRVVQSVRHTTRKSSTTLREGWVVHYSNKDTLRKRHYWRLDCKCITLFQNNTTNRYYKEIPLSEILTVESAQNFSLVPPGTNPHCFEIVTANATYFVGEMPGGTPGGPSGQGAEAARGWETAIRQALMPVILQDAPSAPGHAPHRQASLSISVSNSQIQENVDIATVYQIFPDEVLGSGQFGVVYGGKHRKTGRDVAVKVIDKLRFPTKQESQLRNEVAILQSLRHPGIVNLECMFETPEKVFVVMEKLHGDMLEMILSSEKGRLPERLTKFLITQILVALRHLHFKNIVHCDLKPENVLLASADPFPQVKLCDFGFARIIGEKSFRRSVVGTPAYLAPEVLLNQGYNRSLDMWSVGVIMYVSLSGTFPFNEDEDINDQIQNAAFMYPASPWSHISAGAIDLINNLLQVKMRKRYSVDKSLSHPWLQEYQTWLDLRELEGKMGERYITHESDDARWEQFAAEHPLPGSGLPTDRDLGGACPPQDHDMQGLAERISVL

[4] = AUC (0 to 8 hrs) in Sprague-Dawley rat at 5 mg/kg, po; assay type: ADME, organism-based; parameters: time < 8 hr, dose 5 mg/kg, route oral; details: plasma
[5] = Clearance in Sprague-Dawley rat at 2 mg/kg, iv and 5 mg/kg, po; assay type: ADME, organism-based; details: in vivo
Method in brief: (§1)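 Rats dosed iv 2 mg/kg (n = 2) or po 5 mg/kg (n = 3) in 10% NMP, 10% Cremophor, 80% pH 4.63 buffer. PK parameters derived from iv dosing, reported as mean ± SD.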

[6] = Volume of distribution at steady state in Sprague-Dawley rat at 2 mg/kg, iv and 5 mg/kg, po; assay type: ADME, organism-based; details: in vivo, read-out: Vdss; method in brief: as §1
[7] = Cmax in rats after 5 mg/kg oral dose; assay type: ADME, organism-based; parameters: dose 5 mg/kg, route oral; details: Sprague-Dawley, rat, in vivo
[8] = Half life in rats after 2 mg/kg intravenous dose; assay type: ADME, organism-based; parameters: dose 2 mg/kg, route intravenous; details: Sprague-Dawley, rat, in vivo; method in brief: as §1
[9] = Oral bioavailability in Sprague-Dawley rat at 5 mg/kg; assay type: ADME, organism-based; details: in vivo; method in brief: as §1

| SMILES | IC50 [1] [nM] | EC50 [2] [nM] | IC50 [3] [nM] | AUC(0-t) at 8 h [4] [µM·h] | clearance [5] [mL/min/kg] | Vd [6] [L/kg] | Cmax [7] [nM] | half-life [8] [h] | bioavailability [9] [%] |
| --- | --- | --- | --- | --- | --- | --- | --- | --- | --- |
| CC(C)Nc1cc(-c2cc(-c3cn[nH]c3)cc(N3CCNCC3)n2)ccn1 | < 1 | 92 | 2 | – | – | – | – | – | – |
| NC(=O)c1cc(N[C@H]2CCNC2)nc(-c2ccnc(NC3CCCCC3)c2)c1 | 68 | > 1000 | 540 | – | – | – | – | – | – |
| O=C1NCc2c1cc(N1CCNCC1)nc2-c1ccnc(NC2CCCCC2)c1 | 1 | 115 | – | – | – | – | – | – | – |
| O=C1NCc2c1cc(-c1ccnc(NC3CCCCC3)c1)nc2N1CCNCC1 | 35 | > 1000 | – | 0.1 | 86 | 35 | 31 | 6.2 | 5 |
| FC(F)(F)c1cc(-c2ccnc(NC3CCCCC3)c2)nc(N2CCNCC2)c1 | – | 342 | – | 0.73 | – | – | 251 | – | 31 |
| NC(=O)c1cc(-c2ccnc(Nc3ccccc3Cl)c2)nc(N2CCNCC2)c1 | 1 | 478 | 8 | – | – | – | – | – | – |
| Cn1ccc(Nc2cc(-c3cc(C(N)=O)cc(N4CCNCC4)n3)ccn2)n1 | 1 | 674 | 7 | – | – | – | – | – | – |
| N#Cc1cc(-c2ccnc(Nc3ccccc3)c2)nc(N2CCNCC2)c1 | 5 | 378 | 35 | 1.1 | 31 | 7.8 | 231 | 3.1 | 18 |
| CN1CCN(c2cc(C(N)=O)cc(-c3ccnc(NC4CCCCC4)c3)n2)CC1 | 25 | 752 | 238 | – | – | – | – | – | – |
| FC(F)c1cc(-c2ccnc(NC3CCCCC3)c2)nc(N2CCNCC2)c1 | 17 | 568 | 76 | – | – | – | – | – | – |
| c1cc(-c2cc(-c3cn[nH]c3)cc(N3CCNCC3)n2)cc(NC2CCOCC2)n1 | < 1 | 234 | 2 | – | – | – | – | – | – |
| C[C@H]1CN(c2cc(C(N)=O)cc(-c3ccnc(NC4CCCCC4)c3)n2)CCN1 | 8 | 831 | 86 | – | – | – | – | – | – |
| NC(=O)c1cc(N[C@@H]2CCNC2)nc(-c2ccnc(NC3CCCCC3)c2)c1 | 2 | > 1000 | 18 | – | – | – | – | – | – |
| NC(=O)c1cc(-c2ccnc(NC3CCOCC3)c2)nc(N2CCNCC2)c1 | 1 | > 1000 | 9 | – | – | – | – | – | – |
| c1cc(-c2cc(-c3cn[nH]c3)cc(N3CCNCC3)n2)cc(NC2CCCCC2)n1 | < 1 | 17 | 1 | – | – | – | – | – | – |
| NCC1CCN(c2cc(C(N)=O)cc(-c3ccnc(NC4CCCCC4)c3)n2)CC1 | 46 | > 1000 | 212 | – | – | – | – | – | – |
| NC(=O)c1cc(-c2ccnc(NC3CCCCC3)c2)nc(N2CCOCC2)c1 | > 1000 | – | – | – | – | – | – | – | – |
| C[C@@H]1CN(c2cc(C(N)=O)cc(-c3ccnc(NC4CCCCC4)c3)n2)CCN1 | – | 679 | – | – | – | – | – | – | – |
| NC(=O)c1cc(-c2ccnc(NC3CCCC3)c2)nc(N2CCNCC2)c1 | 6 | 202 | 59 | – | – | – | – | – | – |
| CC1(C)CN(c2cc(C(N)=O)cc(-c3ccnc(NC4CCCCC4)c3)n2)CCN1 | 55 | > 1000 | 427 | – | – | – | – | – | – |
| c1cc(-c2cc(-c3cc[nH]n3)cc(N3CCNCC3)n2)cc(NC2CCCCC2)n1 | 4 | 704 | 62 | – | – | – | – | – | – |
| CCNc1cc(-c2cc(C(N)=O)cc(N3CCNCC3)n2)ccn1 | 4 | > 1000 | 31 | – | – | – | – | – | – |
| CC(C)Nc1cc(-c2cc(C(N)=O)cc(N3CCNCC3)n2)ccn1 | 1 | 438 | 8 | – | – | – | – | – | – |
| NC(=O)c1cc(-c2ccnc(Nc3ccccc3)c2)nc(N2CCNCC2)c1 | 1 | 24 | 1 | – | – | – | – | – | – |
| NC(=O)c1cc(-c2ccnc(NC3CCCCC3)c2)nc(N2CCCC(N)C2)c1 (centres undefined) | 14 | > 1000 | 168 | – | – | – | – | – | – |
| Cn1ccc(Nc2cc(-c3cc(C#N)cc(N4CCNCC4)n3)ccn2)n1 | – | 428 | 68 | – | – | – | – | – | – |
